# Legend:
# [1] = t1/2 in rat plasma after oral dose (10 mg/kg); type: ADME, organism-based
# In short: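 Male Wistar CFHB rats (190–220 g, n=3/time point) given 10 mg/kg orally by gavage (10 mL/kg). Cardiac-puncture blood under ether at 0, 1, 3, 6, 24, 48, 72 h, individual heparinized samples; plasma kept at −20 °C. Levels by HPLC (ODS column, 0.1 M pH 7 phosphate 65%/acetonitrile 35%, UV 300 nm), internal standard, peak-area calibration from spiked blank plasma.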
# [2] = test system: Mus musculus; experiment: Compound was tested in vivo for its ability to inhibit DTH(delayed type hypersensitivity ) in mouse at a concentration of 30 mg/kg; type: functional
# In short: (§1)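 Male CD-1 mice (25–30 g, n = 8-16) sensitized day 0 by s.c. 1 mg methylated BSA in saline/Freund's complete adjuvant; negative controls saline/FCA. Day 7 challenge: MBSA 0.1 mg into right hind footpad, saline in left. Oral dosing once daily days 4–6 plus twice on day 7 (1 h before, 6 h after challenge). Paw edema read 24 h post-challenge; Student's t-test.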
# [3] = target: Dihydroorotate dehydrogenase (quinone), mitochondrial (Rattus norvegicus, UniProt Q63707); experiment: Inhibitory concentration tested against enzyme dihydroorotate dehydrogenase in rat
# Chain of Dihydroorotate dehydrogenase (quinone), mitochondrial (Rattus norvegicus, UniProt Q63707) (Q63707 whole entry): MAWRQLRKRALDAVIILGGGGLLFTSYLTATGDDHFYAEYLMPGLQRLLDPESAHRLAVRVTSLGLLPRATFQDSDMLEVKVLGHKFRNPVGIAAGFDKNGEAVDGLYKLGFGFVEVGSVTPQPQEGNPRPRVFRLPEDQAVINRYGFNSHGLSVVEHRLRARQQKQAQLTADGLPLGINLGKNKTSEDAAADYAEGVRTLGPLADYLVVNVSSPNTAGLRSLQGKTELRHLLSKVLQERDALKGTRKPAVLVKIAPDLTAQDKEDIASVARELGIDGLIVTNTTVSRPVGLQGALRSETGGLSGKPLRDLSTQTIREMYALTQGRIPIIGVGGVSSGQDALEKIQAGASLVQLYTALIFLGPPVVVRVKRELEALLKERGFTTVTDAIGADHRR
# [4] = target: Dihydroorotate dehydrogenase (quinone), mitochondrial (Mus musculus, UniProt O35435); experiment: Inhibitory concentration tested on enzyme dihydroorotate dehydrogenase in mouse
# Chain of Dihydroorotate dehydrogenase (quinone), mitochondrial (Mus musculus, UniProt O35435) (O35435 whole entry): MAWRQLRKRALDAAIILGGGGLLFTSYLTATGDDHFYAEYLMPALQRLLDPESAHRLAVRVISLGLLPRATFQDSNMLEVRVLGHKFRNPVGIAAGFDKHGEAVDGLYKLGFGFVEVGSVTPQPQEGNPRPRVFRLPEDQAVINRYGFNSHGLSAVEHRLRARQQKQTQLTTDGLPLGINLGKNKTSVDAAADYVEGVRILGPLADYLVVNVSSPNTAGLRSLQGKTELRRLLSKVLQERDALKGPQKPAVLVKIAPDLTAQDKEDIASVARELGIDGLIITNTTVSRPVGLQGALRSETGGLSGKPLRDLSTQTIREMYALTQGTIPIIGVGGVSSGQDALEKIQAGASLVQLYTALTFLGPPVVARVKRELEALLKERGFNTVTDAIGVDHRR
# [5] = test system: Rattus norvegicus; experiment: Compound was tested in vivo for its ability to inhibit DTH(delayed type hypersensitivity ) in rat at a concentration of 50 mg/kg; type: functional
# In short: (§2)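 Male CFHB rats (160-180 g, n=7-12) sensitized day 0 by tail-base s.c. FCA (0.4 mg M. tuberculosis in liquid paraffin); controls got incomplete adjuvant. Day 7 challenge: soluble M. tuberculosis extract 0.4 mg into right hind footpad, saline in left. Oral dosing once daily days 4-6 and twice day 7 (1 h before, 6 h after). Edema read at 24 h; Student's t-test.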
# [6] = t1/2 in mouse plasma after oral dose (30/mg/Kg); type: ADME, organism-based
# In short: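 Male CD-1 mice (25–32 g, n=5/time point) gavaged orally 30 mg/kg (10 mL/kg). Blood by exsanguination under ether at 0, 1, 3, 6, 24, 48, 72 h, pooled per time point, heparinized; plasma stored −20 °C. Drug quantified by reversed-phase HPLC (ODS, pH 7 phosphate/acetonitrile 65:35, UV 300 nm) with internal standard and spiked-plasma calibration.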
# [7] = test system: Rattus norvegicus; experiment: Compound was tested in vivo for its ability to inhibit DTH(delayed type hypersensitivity ) in rat at a concentration of 10 mg/kg; type: functional; in short: as §2
# [8] = test system: Mus musculus; experiment: In vivo for its ability to inhibit delayed type hypersensitivity in mouse following 30 mg/kg administration.; type: functional; in short: as §1
# [9] = test system: Rattus norvegicus; experiment: Compound was tested in vivo for its ability to inhibit DTH(delayed type hypersensitivity )in rat at a concentration of 1 mg/kg; type: functional; in short: as §2
# [10] = test system: Mus musculus; experiment: In vivo ability to inhibit delayed type hypersensitivity in mouse at a concentration of 100 mg/kg; type: functional; in short: as §1
# [11] = test system: Rattus norvegicus; experiment: Compound was tested in vivo for its ability to inhibit DTH(delayed type hypersensitivity )in rat at a concentration of 3 mg/kg; type: functional; in short: as §2
# [12] = test system: Rattus norvegicus; experiment: Compound was tested in vivo for its ability to inhibit DTH(delayed type hypersensitivity ) in rat at a concentration of 3 mg/kg; type: functional; in short: as §2
# [13] = test system: Mus musculus; experiment: Compound was tested in vivo for its ability to inhibit DTH(delayed type hypersensitivity )in mouse at a concentration of 30 mg/kg.; type: functional; in short: as §1
# [14] = test system: Mus musculus; experiment: Compound was tested in vivo for its ability to inhibit DTH(delayed type hypersensitivity ) in mouse at a concentration of 10 mg/kg; type: functional; in short: as §1
# [15] = test system: Rattus norvegicus; experiment: In vivo for its ability to inhibit delayed type hypersensitivity in rat following 10 mg/kg administration.
# [16] = test system: Rattus norvegicus; experiment: Compound was tested in vivo for its ability to inhibit DTH(delayed type hypersensitivity )in rat at a concentration of 50 mg/kg
# [17] = test system: Rattus norvegicus; experiment: Compound was tested in vivo for its ability to inhibit DTH(delayed type hypersensitivity ) in rat at a concentration of 1 mg/kg; type: functional; in short: as §2
# [18] = test system: Rattus norvegicus; experiment: Compound was tested in vivo for its ability to inhibit DTH(delayed type hypersensitivity )in rat at a concentration of 50 mg/kg; type: functional; in short: as §2
# [19] = test system: Mus musculus; experiment: Compound was tested in vivo for its ability to inhibit DTH(delayed type hypersensitivity ) in mouse at a concentration of 100 mg/kg; type: functional; in short: as §1
half-life [1] [h],IC50 [3] [nM],IC50 [4] [nM],half-life [6] [h],SMILES,inhibition in vivo at 30 mg/kg [2] [%],inhibition in vivo at 50 mg/kg [5] [%],also measured
13,11,178,10,Cc1cc(NC(=O)/C(C#N)=C(\O)C2CC2)ccc1SC(F)(F)F,–,–,inhibition in vivo at 30 mg/kg [8]: 55%; inhibition in vivo at 1 mg/kg [9]: 68%
–,2000,1580,–,N#C/C(C(=O)Nc1ccccc1)=C(/O)C1CC1,25,43,–
4,18,178,14,Cc1cc(NC(=O)/C(C#N)=C(\O)C2CC2)ccc1OC(F)(F)F,–,–,inhibition in vivo at 30 mg/kg [8]: 61%; inhibition in vivo at 3 mg/kg [11]: 46%
–,479,525,–,N#C/C(C(=O)Nc1cccc(C(F)(F)F)c1)=C(/O)C1CC1,41,49,–
3,16,417,3,N#C/C(C(=O)Nc1ccc([S+]([O-])C(F)(F)F)cc1)=C(/O)C1CC1 (centres undefined),25,–,inhibition in vivo at 3 mg/kg [12]: 75%
20,79,36,33,N#C/C(C(=O)Nc1ccc(Br)cc1)=C(/O)C1CC1,64,–,inhibition in vivo at 10 mg/kg [7]: 58%
–,> 10000,> 10000,–,N#C/C(C(=O)Nc1ccc(C(F)(F)F)cc1)=C(/O)c1ccc(C(F)(F)F)cc1,–,–,inhibition in vivo at 10 mg/kg [14]: 17%; inhibition in vivo at 10 mg/kg [15]: 16%
4,21,50,8,N#C/C(C(=O)Nc1ccc([N+](=O)[O-])cc1)=C(/O)C1CC1,–,–,inhibition in vivo at 50 mg/kg [16]: 90%; inhibition in vivo at 30 mg/kg [8]: 64%
–,> 100000,> 100000,–,N#C/C(C(=O)Nc1ccccc1C(F)(F)F)=C(/O)C1CC1,–,-4,inhibition in vivo at 100 mg/kg [19]: -10%
10,11,282,11,Cc1cc(NC(=O)/C(C#N)=C(\O)C2CC2)ccc1C(F)(F)C(F)(F)F,–,–,inhibition in vivo at 30 mg/kg [8]: 65%; inhibition in vivo at 3 mg/kg [11]: 70%
–,832,22400,–,C[S+]([O-])c1ccc(NC(=O)/C(C#N)=C(\O)C2CC2)cc1 (centres undefined),–,71,inhibition in vivo at 100 mg/kg [19]: 1%
7,251,195,13,C=C(C)/C(O)=C(\C#N)C(=O)Nc1ccc(C(F)(F)F)cc1,–,78,inhibition in vivo at 100 mg/kg [19]: 54%
22,–,36,21,N#C/C(C(=O)Nc1ccc(Cl)cc1)=C(/O)C1CC1,–,–,inhibition in vivo at 3 mg/kg [12]: 74%
3,343,3000,2,N#C/C(C(=O)Nc1cccc(Cl)c1)=C(/O)C1CC1,–,25,inhibition in vivo at 100 mg/kg [19]: 55%

# Continued, compound first:
SMILES,half-life [1] [h],IC50 [3] [nM],IC50 [4] [nM],half-life [6] [h],inhibition in vivo at 30 mg/kg [2] [%],inhibition in vivo at 50 mg/kg [5] [%],also measured
C=CC/C(O)=C(\C#N)C(=O)Nc1ccc(C(F)(F)F)cc1,4,107,63,23,75,79,–
N#C/C(C(=O)Nc1ccc(C#N)cc1)=C(/O)C1CC1,5,53,42,6,73,–,inhibition in vivo at 10 mg/kg [7]: 47%
N#C/C(C(=O)Nc1ccc(C(F)(F)F)cn1)=C(/O)C1CC1,7,17,158,5,–,–,inhibition in vivo at 100 mg/kg [10]: 67%; inhibition in vivo at 3 mg/kg [11]: 40%
N#C/C(C(=O)Nc1ccc(S(=O)(=O)C(F)(F)F)cc1)=C(/O)C1CC1,14,3,89,14,43,–,inhibition in vivo at 3 mg/kg [12]: 66%
N#C/C(C(=O)Nc1ccc(OC(F)(F)F)cc1)=C(/O)C1CC1,22,5,173,42,–,–,inhibition in vivo at 1 mg/kg [9]: 78%; inhibition in vivo at 30 mg/kg [13]: 85%
N#C/C(C(=O)Nc1ccc(SC(F)(F)F)cc1)=C(/O)C1CC1,2,–,100,6,39,–,inhibition in vivo at 1 mg/kg [17]: 58%
N#C/C(C(=O)Nc1ccc(CCc2ccccc2)cc1)=C(/O)C1CC1,–,138,–,–,–,–,inhibition in vivo at 100 mg/kg [10]: 5%; inhibition in vivo at 50 mg/kg [18]: 51%
CSc1ccc(NC(=O)/C(C#N)=C(\O)C2CC2)cc1,< 1,13,445,< 2,–,60,inhibition in vivo at 100 mg/kg [19]: 46%
C/C=C/C(O)=C(\C#N)C(=O)Nc1ccc(C(F)(F)F)cc1,–,1410,4270,–,–,16,inhibition in vivo at 100 mg/kg [19]: 54%
N#C/C(C(=O)Nc1ccccc1Cl)=C(/O)C1CC1,–,13300,16600,–,–,-12,inhibition in vivo at 100 mg/kg [19]: 43%

# From ChEMBL document CHEMBL1129574, “Synthesis, structure-activity relationships, and pharmacokinetic properties of dihydroorotate dehydrogenase inhibitors: 2-cyano-3-cyclopropyl-3-hydroxy-N-[3'-methyl-4'-(trifluoromethyl)phenyl ] propenamide and related compounds” (J Med Chem, 1996)
